From ChEMBL document CHEMBL2346664, “Synthesis, characterization and in vitro anticancer evaluation of novel 1,2,4-triazolin-3-one derivatives” (2013)

What was measured:
Assay type in all cases: functional
MDA-MB-231 = test: Growth inhibition of human MDA-MB-231 cells after 48 hrs by sulforhodamine B assay; conditions: MDA-MB-231, 48 h
Procedure, shortened: (§1)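 NCI 60-cell-line five-dose screen. Cells were plated at 5,000–40,000/well by doubling time and grown 24 h at 37 °C, 5% CO2. Time-zero plates were TCA-fixed. Drug from DMSO stock was tested at 0.01, 0.1, 1, 10 and 100 µM final for 48 h continuous exposure. Read-out was SRB at 515 nm. GI50 is the concentration giving 50% reduction in net protein increase versus untreated control.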

MCF7 = test: Growth inhibition of human MCF7 cells after 48 hrs by sulforhodamine B assay; conditions: MCF7, 48 h; procedure, shortened: as §1
Malme-3M = test: Growth inhibition of human MALME-3M cells assessed as cell growth at 10 '-6 M after 48 hrs by sulforhodamine B assay; conditions: read-out: Activity
RPMI-8226 = test: Growth inhibition of human RPMI8226 cells assessed as cell growth at 10 '-8 M after 48 hrs by sulforhodamine B assay; conditions: RPMI-8226, 48 h, read-out: Activity
HCT-116 = test: Growth inhibition of human HCT116 cells assessed as cell growth at 10 '-6 M after 48 hrs by sulforhodamine B assay; conditions: HCT-116, 48 h, read-out: Activity
U-251 = test: Growth inhibition of human U251 cells assessed as growth inhibition at 10 uM after 48 hrs by sulforhodamine B assay; conditions: U-251, 48 h, read-out: GI
HL-60(TB) = test: Growth inhibition of human HL-60(TB) cells assessed as cell growth at 10 '-7 M after 48 hrs by sulforhodamine B assay; conditions: HL-60, 48 h, read-out: Activity
Procedure, shortened: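 Five-dose NCI protocol with final concentrations of 0.01–100 µM and drug diluted from a DMSO stock (400× the top concentration) in medium with gentamicin. Cells were pre-incubated 24 h, then exposed 48 h at 37 °C. Suspension cells were fixed with 16% final TCA, SRB-stained and read at 515 nm. Percentage growth at each level was [(Ti−Tz)/(C−Tz)]×100, or [(Ti−Tz)/Tz]×100 when Ti < Tz.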

[1] = Growth inhibition of human NCI-ADR-RES cells assessed as cell growth at 10 '-7 M after 48 hrs by sulforhodamine B assay; conditions: read-out: Activity
PC-3 = test: Growth inhibition of human PC3 cells assessed as growth inhibition at 10 uM after 48 hrs by sulforhodamine B assay; conditions: PC-3, 48 h, read-out: GI
HCT-15 = test: Growth inhibition of human HCT15 cells assessed as cell growth at 10 '-4 M after 48 hrs by sulforhodamine B assay; conditions: HCT-15, 48 h, read-out: Activity
OVCAR-5 = test: Growth inhibition of human OVCAR5 cells assessed as cell growth at 10 '-8 M after 48 hrs by sulforhodamine B assay; conditions: OVCAR-5, 48 h, read-out: Activity
TK-10 = test: Growth inhibition of human TK10 cells assessed as cell growth at 10 '-6 M after 48 hrs by sulforhodamine B assay; conditions: TK-10, 48 h, read-out: Activity
NCI-H23 = test: Growth inhibition of human NCI-H23 cells assessed as growth inhibition at 10 uM after 48 hrs by sulforhodamine B assay; conditions: NCI-H23, 48 h, read-out: GI
COLO 205 = test: Growth inhibition of human COLO205 cells assessed as cell growth at 10 '-8 M after 48 hrs by sulforhodamine B assay; conditions: COLO 205, 48 h, read-out: Activity
SNB-75 [2] = test: Growth inhibition of human SNB75 cells assessed as cell growth at 10 '-7 M after 48 hrs by sulforhodamine B assay; conditions: SNB-75, 48 h, read-out: Activity
T47D [3] = test: Growth inhibition of human T47D cells assessed as growth inhibition at 10 uM after 48 hrs by sulforhodamine B assay; conditions: read-out: GI
A549 = test: Growth inhibition of human A549 cells assessed as growth inhibition at 10 uM after 48 hrs by sulforhodamine B assay; conditions: A549, 48 h, read-out: GI
Procedure, shortened: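 Percent growth inhibition from the single 10^-5 M NCI-60 screen, reported as 100 minus growth percent. Growth percent was measured after 48 h drug exposure at 37 °C, 5% CO2, using TCA fixation, SRB staining and absorbance at 515 nm, against untreated controls and time-zero plates.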

SNB-75 [4] = test: Growth inhibition of human SNB75 cells assessed as cell growth at 10 '-6 M after 48 hrs by sulforhodamine B assay; conditions: SNB-75, 48 h, read-out: Activity
UACC-62 = test: Growth inhibition of human UACC62 cells after 48 hrs by sulforhodamine B assay; conditions: UACC-62, 48 h
HOP-62 [5] = test: Growth inhibition of human HOP62 cells assessed as cell growth at 10 '-8 M after 48 hrs by sulforhodamine B assay; conditions: HOP-62, 48 h, read-out: Activity
[6] = Growth inhibition of human Hs 578T cells after 48 hrs by sulforhodamine B assay; procedure, shortened: as §1
DU-145 = test: Growth inhibition of human DU145 cells assessed as cell growth at 10 '-4 M after 48 hrs by sulforhodamine B assay; conditions: DU-145, 48 h, read-out: Activity
T47D [7] = test: Growth inhibition of human T47D cells assessed as cell growth at 10 '-4 M after 48 hrs by sulforhodamine B assay; conditions: read-out: Activity
SF-539 = test: Growth inhibition of human SF539 cells assessed as cell growth at 10 '-4 M after 48 hrs by sulforhodamine B assay; conditions: SF-539, 48 h, read-out: Activity
SK-MEL-2 = test: Growth inhibition of human SK-MEL-2 cells assessed as cell growth at 10 '-4 M after 48 hrs by sulforhodamine B assay; conditions: SK-MEL-2, 48 h, read-out: Activity
SN12C = test: Growth inhibition of human SN12C cells assessed as cell growth at 10 '-7 M after 48 hrs by sulforhodamine B assay; conditions: read-out: Activity
HOP-62 [8] = test: Growth inhibition of human HOP62 cells assessed as cell growth at 10 '-5 M after 48 hrs by sulforhodamine B assay; conditions: HOP-62, 48 h, read-out: Activity
OVCAR-8 [9] = test: Growth inhibition of human OVCAR8 cells assessed as cell growth at 10 '-8 M after 48 hrs by sulforhodamine B assay; conditions: OVCAR-8, 48 h, read-out: Activity
HOP-62 [10] = test: Growth inhibition of human HOP62 cells assessed as cell growth at 10 '-4 M after 48 hrs by sulforhodamine B assay; conditions: HOP-62, 48 h, read-out: Activity
SW-620 = test: Growth inhibition of human SW620 cells assessed as cell growth at 10 '-8 M after 48 hrs by sulforhodamine B assay; conditions: SW-620, 48 h, read-out: Activity
OVCAR-8 [11] = test: Growth inhibition of human OVCAR8 cells assessed as cell growth at 10 '-5 M after 48 hrs by sulforhodamine B assay; conditions: OVCAR-8, 48 h, read-out: Activity
[12] = read-out: LD50 (the source's name)

SMILES: Cc1cc(=O)oc2cc(OCCn3c(C)nn(-c4ccc(Cl)cc4)c3=O)ccc12
- GI50 (MDA-MB-231): 4530 nM
- TGI (MDA-MB-231): > 1000 nM
- CC50 (MDA-MB-231; [12]): > 1000 nM
- GI50 (MCF7): 2700 nM
- TGI (MCF7): > 1000 nM
- CC50 (MCF7; [12]): > 1000 nM
- growth at 1 µM (Malme-3M): 82%
- growth at 0.01 µM (RPMI-8226): 101%
- growth at 1 µM (HCT-116): 86%
- inhibition of growth at 10 µM (U-251): 68.6%
- growth at 0.1 µM (HL-60(TB)): 104%
- growth at 0.1 µM [1]: 96%
- inhibition of growth at 10 µM (PC-3): 51.5%
- growth at 100 µM (HCT-15): 25%
- growth at 0.01 µM (OVCAR-5): 105%
- growth at 1 µM (TK-10): 114%
- inhibition of growth at 10 µM (NCI-H23): 54.2%
- growth at 0.01 µM (COLO 205): 102%
- growth at 0.1 µM (SNB-75 [2]): 79%
- inhibition of growth at 10 µM (T47D [3]): 52.6%
- inhibition of growth at 10 µM (A549): 69.8%
- growth at 1 µM (SNB-75 [4]): 74%
- GI50 (UACC-62): 1990 nM
- TGI (UACC-62): > 1000 nM
- CC50 (UACC-62; [12]): > 1000 nM
- growth at 0.01 µM (HOP-62 [5]): 101%
- GI50 [6]: 2820 nM
- TGI [6]: > 1000 nM
- CC50 [6, 12]: > 1000 nM
- growth at 100 µM (DU-145): 10%
- growth at 100 µM (T47D [7]): 36%
- growth at 100 µM (SF-539): -12%
- growth at 100 µM (SK-MEL-2): 14%
- growth at 0.1 µM (SN12C): 90%
- growth at 10 µM (HOP-62 [8]): 8%
- growth at 0.01 µM (OVCAR-8 [9]): 95%
- growth at 100 µM (HOP-62 [10]): -8%
- growth at 0.01 µM (SW-620): 99%
- growth at 10 µM (OVCAR-8 [11]): 31%
